Measurements reported in ChEMBL document CHEMBL1122526, “Pyridonecarboxylic acids as antibacterial agents. 4. Synthesis and antibacterial activity of 7-(3-amino-1-pyrrolidinyl)-1-ethyl-6-fluoro-1,4 -dihydro-4-oxo-1,8-naphthyridine-3-carboxylic acid and its analogues” (1984).
In brackets after ≈: the same amount, converted by molar mass.

Assays:
Assay type in all cases: functional
Escherichia coli [1] = assay: In vitro antibacterial activity against Escherichia coli NIHJ JC-2
Pseudomonas aeruginosa [2] = assay: in vitro antibacterial activity against Pseudomonas aeruginosa Tsuchijima
Staphylococcus aureus [3] = assay: In vitro for antibacterial activity against Staphylococcus aureus 209P JC-1
Escherichia coli [4] = assay: Compound was evaluated in vivo for oral antibacterial activity against Escherichia coli P-5101 at a dose of 9E6
Summary of the method: (§1)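 Mice were given a systemic infection and then treated by the oral route. Challenge doses in cells per mouse were 5 × 10^8 for S. aureus 50774, 9 × 10^6 for E. coli P-5101 and 4 × 10^3 for P. aeruginosa 12. The protective dose is given in mg/kg.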

Staphylococcus aureus [5] = assay: Compound was evaluated in vivo for oral antibacterial activity against Staphylococcus aureus 50774 at a dose of 5E8; summary of the method: as §1
Pseudomonas aeruginosa [6] = assay: Compound was evaluated in vivo for oral antibacterial activity against Pseudomonas aeruginosa 12 at a dose of 4E3; summary of the method: as §1
Pseudomonas aeruginosa [7] = assay: Compound was evaluated in vivo for oral antibacterial activity iagainst Pseudomonas aeruginosa 12 at a dose of 4E3; summary of the method: as §1

Compound | MIC (Escherichia coli [1]) [µg/mL] | MIC (Pseudomonas aeruginosa [2]) [µg/mL] | MIC (Staphylococcus aureus [3]) [µg/mL] | ED50 (Escherichia coli [4]) [mg/kg] | ED50 (Staphylococcus aureus [5]) [mg/kg] | ED50 (Pseudomonas aeruginosa [6]) [mg/kg] | ED50 (Pseudomonas aeruginosa [7]) [mg/kg]
CCn1cc(C(=O)O)c(=O)c2cc(F)c(N3CCC(O)CC3)nc21 | 3.13 (≈ 9.33 µM) | 6.25 (≈ 18.6 µM) | 0.78 (≈ 2.33 µM) |  |  |  | 
CN(C)C1CCN(c2nc3c(cc2F)c(=O)c(C(=O)O)cn3CCF)C1 (centres undefined) | 0.2 (≈ 0.546 µM) | 6.25 (≈ 17.1 µM) | 0.78 (≈ 2.13 µM) |  |  |  | 
NC1CCN(c2nc3c(cc2F)c(=O)c(C(=O)O)cn3CCF)C1 (centres undefined) | 0.1 (≈ 0.296 µM) | 0.39 (≈ 1.15 µM) | 0.39 (≈ 1.15 µM) | 2.8 | 4.6 | 6.3 | 
CCn1cc(C(=O)O)c(=O)c2cc(F)c(N3CC(N)C3)nc21 | 0.1 (≈ 0.326 µM) | 0.78 (≈ 2.55 µM) | 0.78 (≈ 2.55 µM) | 4.1 | 8.8 | 12.5 | 
CC(=O)N(C)C1CCN(c2nc3c(cc2F)c(=O)c(C(=O)O)cn3CCF)C1 (centres undefined) | 1.56 (≈ 3.96 µM) | 25 (≈ 63.4 µM) | 0.39 (≈ 0.989 µM) |  |  |  | 
CCn1cc(C(=O)O)c(=O)c2cc(F)c(N3CCC(NCC(F)(F)F)C3)nc21 (centres undefined) | 1.56 (≈ 3.88 µM) | 50 (≈ 124 µM) | 0.78 (≈ 1.94 µM) |  |  |  | 
CCn1cc(C(=O)O)c(=O)c2cc(F)c(N3CCC(CNC(C)=O)CC3)nc21 | 1.56 (≈ 4 µM) | 25 (≈ 64 µM) | 0.78 (≈ 2 µM) |  |  |  | 
CCn1cc(C(=O)O)c(=O)c2cc(F)c(N3CCC(N(C)C)C3)nc21 (centres undefined) | 0.78 (≈ 2.24 µM) | 6.25 (≈ 17.9 µM) | 1.56 (≈ 4.48 µM) |  |  |  | 
CCn1cc(C(=O)O)c(=O)c2cc(F)c(N3CCCC(N)C3)nc21 (centres undefined) | 0.78 (≈ 2.33 µM) | 6.25 (≈ 18.7 µM) | 0.78 (≈ 2.33 µM) |  |  |  | 
CCn1cc(C(=O)O)c(=O)c2cc(F)c(N3CCC(CN)CC3)nc21 | 1.56 (≈ 4.48 µM) | 12.5 (≈ 35.9 µM) | 0.39 (≈ 1.12 µM) |  |  |  | 
CCn1cc(C(=O)O)c(=O)c2cc(F)c(N3CC(N)C(O)C3)nc21 (centres undefined) | 1.56 (≈ 4.64 µM) | 3.13 (≈ 9.31 µM) | 1.56 (≈ 4.64 µM) |  |  |  | 
CCn1cc(C(=O)O)c(=O)c2cc(F)c(N3CCCC(O)C3)nc21 (centres undefined) | 3.13 (≈ 9.33 µM) | 25 (≈ 74.6 µM) | 1.56 (≈ 4.65 µM) |  |  |  | 
CCn1cc(C(=O)O)c(=O)c2cc(F)c(N3CCC(N(C)C(C)=O)C3)nc21 (centres undefined) | 6.25 (≈ 16.6 µM) | 25 (≈ 66.4 µM) | 0.78 (≈ 2.07 µM) |  |  |  | 
CCn1cc(C(=O)O)c(=O)c2cc(F)c(N3CCC(NC(=O)c4ccccc4)CC3)nc21 | 12.5 (≈ 28.5 µM) | > 100 | 1.56 (≈ 3.56 µM) |  |  |  | 
CCn1cc(C(=O)O)c(=O)c2cc(F)c(N3CCC(N)CC3)nc21 | 0.2 (≈ 0.598 µM) | 1.56 (≈ 4.67 µM) | 0.2 (≈ 0.598 µM) | 6.3 | > 25 |  | 16.2
CCn1cc(C(=O)O)c(=O)c2cc(F)c(N3CCC(Cl)C3)nc21 (centres undefined) | 0.39 (≈ 1.15 µM) | 12.5 (≈ 36.8 µM) | 0.2 (≈ 0.589 µM) |  |  |  | 
CCn1cc(C(=O)O)c(=O)c2cc(F)c(N3CCCC(C(N)=O)C3)nc21 (centres undefined) | 12.5 (≈ 34.5 µM) | 50 (≈ 138 µM) | 6.25 (≈ 17.2 µM) |  |  |  | 
CCn1cc(C(=O)O)c(=O)c2cc(F)c(N3CC(OC)C3)nc21 | 3.13 (≈ 9.74 µM) | 6.25 (≈ 19.5 µM) | 0.78 (≈ 2.43 µM) |  |  |  | 
CCn1cc(C(=O)O)c(=O)c2cc(F)c(N3CCC(NC(=O)C(F)(F)F)C3)nc21 (centres undefined) | 1.56 (≈ 3.75 µM) | 6.25 (≈ 15 µM) | 0.78 (≈ 1.87 µM) |  |  |  | 
CCn1cc(C(=O)O)c(=O)c2cc(F)c(N3CC(O)C3)nc21 | 0.78 (≈ 2.54 µM) | 3.13 (≈ 10.2 µM) | 0.78 (≈ 2.54 µM) |  |  |  | 
CCOC1CN(c2nc3c(cc2F)c(=O)c(C(=O)O)cn3CC)C1 | 3.13 (≈ 9.33 µM) | 25 (≈ 74.6 µM) | 0.78 (≈ 2.33 µM) |  |  |  | 
CCn1cc(C(=O)O)c(=O)c2cc(F)c(N3CC(N4CCOCC4)C3)nc21 | 6.25 (≈ 16.6 µM) | 50 (≈ 133 µM) | 1.56 (≈ 4.14 µM) |  |  |  | 
CCn1cc(C(=O)O)c(=O)c2cc(F)c(N3CCNCC3)nc21 [ENOXACIN] | 0.2 (≈ 0.624 µM) | 0.78 (≈ 2.44 µM) | 0.78 (≈ 2.44 µM) | 1.8 | 10 | 9 | 

Now from value to molecule, other results behind:

MIC (Escherichia coli [1]) [µg/mL] | MIC (Pseudomonas aeruginosa [2]) [µg/mL] | MIC (Staphylococcus aureus [3]) [µg/mL] | Compound | ED50 (Escherichia coli [4]) [mg/kg] | ED50 (Staphylococcus aureus [5]) [mg/kg] | ED50 (Pseudomonas aeruginosa [6]) [mg/kg] | ED50 (Pseudomonas aeruginosa [7]) [mg/kg]
0.78 (≈ 2.24 µM) | 3.13 (≈ 8.99 µM) | 0.78 (≈ 2.24 µM) | CCn1cc(C(=O)O)c(=O)c2cc(F)c(N3CCC(NC=O)C3)nc21 (centres undefined) |  |  |  | 
1.56 (≈ 4.47 µM) | 3.13 (≈ 8.96 µM) | 0.39 (≈ 1.12 µM) | CCn1cc(C(=O)O)c(=O)c2cc(F)c(N3CCC(OC=O)C3)nc21 (centres undefined) |  |  |  | 
0.2 (≈ 0.598 µM) | 1.56 (≈ 4.67 µM) | 0.39 (≈ 1.17 µM) | CCn1cc(C(=O)O)c(=O)c2cc(F)c(N3CCC(NC)C3)nc21 (centres undefined) | 1.4 | 4.8 | 6.5 | 
0.1 (≈ 0.329 µM) | 0.39 (≈ 1.28 µM) | 1.56 (≈ 5.13 µM) | C=Cn1cc(C(=O)O)c(=O)c2cc(F)c(N3CC(N)C3)nc21 |  |  |  | 
0.78 (≈ 2.16 µM) | 12.5 (≈ 34.7 µM) | 1.56 (≈ 4.33 µM) | C=Cn1cc(C(=O)O)c(=O)c2cc(F)c(N3CCC(NC(C)=O)C3)nc21 (centres undefined) |  |  |  | 
0.2 (≈ 0.568 µM) | 0.78 (≈ 2.21 µM) | 0.78 (≈ 2.21 µM) | CNC1CCN(c2nc3c(cc2F)c(=O)c(C(=O)O)cn3CCF)C1 (centres undefined) | 2.8 | 15 | 19.3 | 
1.56 (≈ 4.65 µM) | 12.5 (≈ 37.3 µM) | 0.39 (≈ 1.16 µM) | CCn1cc(C(=O)O)c(=O)c2cc(F)c(N3CCC(NN)C3)nc21 (centres undefined) |  |  |  | 
0.39 (≈ 1.13 µM) | 3.13 (≈ 9.04 µM) | 0.78 (≈ 2.25 µM) | C=Cn1cc(C(=O)O)c(=O)c2cc(F)c(N3CCC(NC=O)C3)nc21 (centres undefined) |  |  |  | 
0.025 (≈ 0.0785 µM) | 0.2 (≈ 0.628 µM) | 0.2 (≈ 0.628 µM) | C=Cn1cc(C(=O)O)c(=O)c2cc(F)c(N3CCC(N)C3)nc21 (centres undefined) | 0.72 | 1.6 | 1.6 | 
1.56 (≈ 4.1 µM) | 25 (≈ 65.7 µM) | 1.56 (≈ 4.1 µM) | CC(=O)NC1CCN(c2nc3c(cc2F)c(=O)c(C(=O)O)cn3CCF)C1 (centres undefined) |  |  |  | 
6.25 (≈ 17.2 µM) | 6.25 (≈ 17.2 µM) | 0.78 (≈ 2.15 µM) | CCn1cc(C(=O)O)c(=O)c2cc(F)c(N3CCC(NC(C)=O)C3)nc21 (centres undefined) |  |  |  | 
6.25 (≈ 15.6 µM) | 100 (≈ 250 µM) | 1.56 (≈ 3.9 µM) | C=Cn1cc(C(=O)O)c(=O)c2cc(F)c(N3CCC(NCC(F)(F)F)C3)nc21 (centres undefined) |  |  |  | 
6.25 (≈ 17.2 µM) | > 100 | 25 (≈ 69 µM) | CCCNC1CCN(c2nc3c(cc2F)c(=O)c(C(=O)O)cn3CC)C1 (centres undefined) |  |  |  | 
0.39 (≈ 1.13 µM) | 3.13 (≈ 9.04 µM) | 3.13 (≈ 9.04 µM) | C=Cn1cc(C(=O)O)c(=O)c2cc(F)c(N3CCC(N(C)C)C3)nc21 (centres undefined) |  |  |  | 
3.13 (≈ 8.36 µM) | 25 (≈ 66.8 µM) | 1.56 (≈ 4.17 µM) | C=Cn1cc(C(=O)O)c(=O)c2cc(F)c(N3CCC(N(C)C(C)=O)C3)nc21 (centres undefined) |  |  |  | 
0.78 (≈ 2.43 µM) | 0.78 (≈ 2.43 µM) | 0.39 (≈ 1.21 µM) | CCn1cc(C(=O)O)c(=O)c2cc(F)c(N3CCC(O)C3)nc21 (centres undefined) | 6.8 | 5.5 | 42 | 
0.1 (≈ 0.301 µM) | 0.78 (≈ 2.35 µM) | 0.78 (≈ 2.35 µM) | C=Cn1cc(C(=O)O)c(=O)c2cc(F)c(N3CCC(NC)C3)nc21 (centres undefined) | 2 | 1.6 | 3.7 | 
0.78 (≈ 2.24 µM) | 3.13 (≈ 8.98 µM) | 0.78 (≈ 2.24 µM) | CCNC1CCN(c2nc3c(cc2F)c(=O)c(C(=O)O)cn3CC)C1 (centres undefined) |  |  |  | 
3.13 (≈ 8.61 µM) | 25 (≈ 68.8 µM) | 6.25 (≈ 17.2 µM) | CCn1cc(C(=O)O)c(=O)c2cc(F)c(N3CCC(NC(N)=O)C3)nc21 (centres undefined) |  |  |  | 
0.1 (≈ 0.312 µM) | 0.39 (≈ 1.22 µM) | 0.2 (≈ 0.624 µM) | CCn1cc(C(=O)O)c(=O)c2cc(F)c(N3CCC(N)C3)nc21 (centres undefined) [ESAFLOXACIN] | 1.7 | 3 | 3.7 | 
